TAAR1 ag: human TAAR1 agonism. Q96RJ0. CHO RD-HGA16 TAAR1, Fluo-8 calcium fluorescence; vehicle wells 0%, saturating PEA agonist 100%. activation, % at 3 µM. hit rate 0.99% among 360,000. AID 624467;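 active = activation above the mean activation of all test compounds in the run plus 3 SD, cut at about 38% in these data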
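Repeats: no replicates (n 1) | Material: CHO-derived RD-HGA16 cells with stable Gα16 and human TAAR1 | Technique: Kinetic Fluo-8 calcium fluorescence | Schedule: 17-24 h seeding, 75 min 37 °C dye, 30 min RT | Evaluation: % activation from peak over basal fluorescence ratio, DMSO-to-PEA scaled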
TAAR1 antag: human TAAR1 antagonism; inhibition, % at 3 µM; AID 624466; Q96RJ0; CHO RD-HGA16 TAAR1, Fluo-8 calcium fluorescence, antagonist; hit rate 1.5% among 360,000;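 active = inhibition above a per-plate cutoff, the mean inhibition of test compounds on that plate plus 3 SD, cut at about 49% in these data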;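 also: 0% = DMSO plus EC80 beta-PEA response and 100% = DMSO alone without agonist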
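Assay system: RD-HGA16 CHO cells with stable hTAAR1 and Gα16 / Reagent: EC80 β-phenethylamine stimulus / Doses: 3 µM, single point / Timing: dye loading 75 min at 37 °C, then 30 min room temperature / Measured by: Fluo-8 intracellular calcium dye fluorescence, real-time kinetic reads / Controls: vehicle wells and EC80 agonist wells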
DAGLB inh: diacylglycerol lipase beta (human) inhibition; Q8NCG7; HEK293T DAGLB membrane lysate, EnzChek fluorogenic substrate; inhibition, % at 5.17 µM; hit rate 0.059% among 340,000; in the data active = inhibition above about 34%;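 also: 0% = enzyme with vehicle and 100% = wells lacking enzyme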
Target sequence (Q8NCG7 whole entry, looked up): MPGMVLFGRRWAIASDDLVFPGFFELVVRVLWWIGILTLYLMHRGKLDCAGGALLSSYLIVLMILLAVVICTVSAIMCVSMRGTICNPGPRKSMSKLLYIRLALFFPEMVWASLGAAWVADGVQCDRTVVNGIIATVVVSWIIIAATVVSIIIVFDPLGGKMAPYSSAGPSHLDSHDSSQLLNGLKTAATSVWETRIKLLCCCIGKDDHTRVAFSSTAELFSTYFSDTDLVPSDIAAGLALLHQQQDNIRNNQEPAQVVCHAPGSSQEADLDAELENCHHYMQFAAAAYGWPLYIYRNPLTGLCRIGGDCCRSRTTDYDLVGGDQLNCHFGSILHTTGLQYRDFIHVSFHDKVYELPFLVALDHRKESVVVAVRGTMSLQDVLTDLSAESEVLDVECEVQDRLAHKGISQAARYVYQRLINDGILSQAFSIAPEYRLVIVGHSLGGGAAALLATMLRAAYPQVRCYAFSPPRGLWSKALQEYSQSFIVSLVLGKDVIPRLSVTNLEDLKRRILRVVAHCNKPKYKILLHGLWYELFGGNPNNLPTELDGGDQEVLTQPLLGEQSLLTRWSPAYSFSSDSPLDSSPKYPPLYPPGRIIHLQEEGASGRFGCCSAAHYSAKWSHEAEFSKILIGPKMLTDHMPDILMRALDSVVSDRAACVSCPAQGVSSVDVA
MPTP inh: inhibitors of mitochondrial permeability transition pore | AID 602449 | isolated mouse mitochondria, Ca2+ swelling absorbance, 30 min | hit rate 1.4% among 360,000 | inhibition, % at 10 µM;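 active = inhibition of 50% or more, scaled per plate between neutral and stimulator controls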;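 also: 0% = DMSO wells given calcium and 100% = 1 mM EGTA wells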
GPR7 antagonist: antagonists of human GPR7 (neuropeptides B/W receptor 1); inhibition, % at 4.4 µM; P48145; GPR7-expressing cells, fluorescence antagonist assay; hit rate 1.1% among 290,000; in the data active = inhibition above about 16%, passing the limit was not always enough;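 also: cells stimulated with the agonist NPW; 0% = agonist with vehicle and 100% = vehicle without agonist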
GPR7 antag cf: confirmation of human GPR7 antagonists; shares compounds with GPR7 antagonist; GPR7-expressing cells, calcium fluorescence antagonist mode; inhibition, % at 4.4 µM; hit rate 52% among 2,400; in the data active = inhibition above about 24%;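 also: stimulated with the GPR7 agonist NPW; 0% = agonist plus vehicle and 100% = vehicle alone without agonist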
MCHR1 antagonist: counter-screen for GPR7 antagonists: antagonists of human MCHR1 | shares compounds with GPR7 antagonist | MCHR1-expressing cells, fluorescence antagonist assay | inhibition, % at 4.4 µM | hit rate 62% among 2,400; in the data active = inhibition above about 22%;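 also: 0% = vehicle with agonist and 100% = vehicle without agonist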
An asterisk follows results filed as active; . = not tested or not shown. Compounds with a hit are over-represented: about 4% of the library has one in this group of screens.

SMILES	TAAR1 ag	TAAR1 antag	DAGLB inh	MPTP inh	GPR7 antagonist	GPR7 antag cf	MCHR1 antagonist
CC(C)(C)OC(=O)[C@H](Cc1ccccc1)NC(=O)c1nc[nH]c1C(=O)NCC(=O)OCc1ccccc1	2.7	35.2	1.6	-0.2	-13.4	.	.
COc1ccccc1-c1ccc(SCc2cccc(C)c2)nn1	0.8	9.8	-3.8	0.7	63.8*	41.5*	74.2*
CCC(c1nnnn1-c1ccc2c(c1)OCCO2)N1CCN(c2cccc(C)c2C)CC1 (centres undefined)	-0.5	-4.6	.	0.6	.	.	.
CCC(C(=O)OCC(=O)c1c(N)n(CC(C)C)c(=O)n(C)c1=O)c1ccccc1 (centres undefined)	10.2	45.1	-4.6	2.3	.	.	.
COc1ccccc1CNC(=O)c1cc(-c2ccccc2C)nn1CC1CC(c2cccnc2)=NO1 (centres undefined)	14.0	37.3	-2.5	0.6	.	.	.
O=C(Nc1ccc(Cl)c(S(=O)(=O)N2CCOCC2)c1)c1ccc(OCC2CCCO2)cc1 (centres undefined)	.	.	.	4.7	40.5*	47.5*	89.6*
COc1cc2c(c(OC)c1OC)C1(CCCCC1)CC2NC(=O)c1ccncc1 (centres undefined)	6.8	-16.4	.	.	.	.	.
O=C(Nc1ccccn1)C(c1ccccc1)c1ccccc1	4.5	-18.2	1.5	-1.1	.	.	.
CCOC(=O)CCS(=O)(=O)c1nc(-c2ccccc2)cc(C(F)(F)F)n1	.	.	-5.4	-0.7	25.6*	.	.
COc1ccc2[nH]c(=O)c(CN(C(=O)c3ccccn3)C3CCCCC3)cc2c1	4.0	4.9	0.1	2.2	23.4*	9.3	-11.5
CCOC(=O)c1c(NC(=O)CSc2nc3c(c(=O)n(C)c(=O)n3C)n2C(C)C)sc(C)c1C	-2.8	6.5	0.6	1.5	-3.0	.	.
Cc1cc(C=O)c(C)n1-c1ccc(Oc2ccc([N+](=O)[O-])cn2)cc1	7.1	1.7	0.5	-0.5	26.7*	35.9*	52.5*
O=C(CSc1ccc2c(c1)OCCO2)NCC1CCCO1 (centres undefined)	2.8	2.7	0.4	-0.5	27.0*	-1.0	-1.3
O=C(Nc1ccc2c(c1)OCO2)Nc1ccccc1F	0.6	-21.8	-0.8	-1.5	19.0	.	.
CN(CC(=O)Nc1ccccc1Cl)C(=O)c1cccc(S(=O)(=O)N2CCN(c3ccc(F)cc3)CC2)c1	1.1	5.4	3.8	4.9	30.8*	24.4*	53.1*
O=C1CC(O)C(Cc2ccccc2)N1 (centres undefined)	2.2	-19.0	.	.	.	.	.
Cc1sc(NC(=O)C2CCCCC2C(=O)O)c(C(N)=O)c1C (centres undefined)	2.4	-0.9	-0.7	-0.4	22.2*	-17.6	2.7
CN(C(=O)c1ccc2c(c1)OCO2)C1(C(=O)NC2CCCC2)CCCCC1	2.5	1.2	-3.2	-1.7	5.7	.	.
CC(C)(C)C(=O)NC1(C(F)(F)F)NC(=O)N(Cc2ccccc2)C1=O (centres undefined)	1.0	-37.8	-2.6	2.5	24.9*	-0.4	9.0
N#Cc1ccc(C(C(=O)NC2CCCCC2)n2c(=O)c(-c3ccccc3)nc3ccccc32)cc1 (centres undefined)	0.3	-30.1	.	0.4	.	.	.
O=C(NCc1ccccc1)C(=O)NCC1OCCN1S(=O)(=O)c1ccc2c(c1)OCCO2 (centres undefined)	0.6	-10.7	1.7	0.2	-7.5	.	.
O=C1CCC(C(=O)N(Cc2ccco2)C2(C(=O)NC3CCCC3)CCCCC2)N1 (centres undefined)	.	.	0.2	-2.2	28.3*	21.6	17.1
Cc1nnc(SCC(=O)Nc2ccc3c(c2)OCCO3)n1N	1.7	2.7	0.3	1.0	-7.2	.	.
O=Cc1ccccc1OCCOc1ccccc1C=O	-0.4	-7.5	-2.0	2.9	23.9*	12.0	24.8*
CCOC(=O)C1CSCCS(=O)(=O)N1Cc1ccccc1F (centres undefined)	5.1	-8.5	.	.	.	.	.
SMILES	TAAR1 ag	TAAR1 antag	DAGLB inh	MPTP inh	GPR7 antagonist	GPR7 antag cf	MCHR1 antagonist
Cc1ccccc1N(CC(=O)NC1CCCCC1)C(=O)CCCC(=O)Nc1ccccn1	0.8	-14.4	-0.1	-1.1	38.2*	33.3*	17.9
COc1ccccc1NC(=O)c1nc(S(=O)(=O)Cc2ccccc2)ncc1Cl	-1.9	20.9	-0.4	-1.7	32.5*	40.9*	29.5*
CCN1C(=O)/C(=C\C=C\c2ccccc2[N+](=O)[O-])SC1=S	4.6	1.8	-0.6	-0.6	-16.0	.	.
CNCC(O)Cn1c(C(F)(F)F)nc2ccccc21 (centres undefined)	-0.1	4.3	-0.8	4.9	30.9*	-6.3	19.5
Cc1cc(C)n(-c2nc(NCCN(C)C)c3c4c(sc3n2)CCCC4)n1	4.1	3.2	-0.9	-2.4	24.2*	26.7*	29.9*
CN(C)CCCN(C(=O)/C=C/c1cccs1)c1nc2ccc(F)cc2s1	13.6	-10.0	-1.8	1.6	29.4*	44.7*	28.4*
COc1ccc(C(=O)NCc2nnc(SCC(=O)NCCc3ccccc3)o2)cc1	1.3	0.9	-0.7	-1.5	24.5*	-14.8	8.5
COc1cc2c(c3c1c(=O)c1cccc(F)c1n3C)C=CC(C)(C)O2	2.8	1.4	.	.	.	.	.
N#Cc1[nH]nc2nc[nH]c(=O)c12	0.8	1.3	.	.	.	.	.
COC(=O)C1=C(C)N(C)C(=NCC2CC2)NC1CCc1ccccc1 (centres undefined)	2.5	-14.3	.	.	.	.	.
CCC(=O)N1c2ccc(S(=O)(=O)N3CCN(c4ccc([N+](=O)[O-])cc4)CC3)cc2CC1C (centres undefined)	0.9	-0.2	0.8	4.8	35.6*	32.7*	44.0*
COc1ccccc1NC(=S)N(C(C)C)C(C)c1ccccn1 (centres undefined)	1.6	-0.5	0.1	8.4	-1.9	.	.
CCCCn1c(SCC(=O)N2CCCCC2C)nc2cc(S(N)(=O)=O)ccc21 (centres undefined)	7.1	-12.7	-3.2	-1.3	36.1*	-20.2	8.3
O=C(CC1Sc2ccccc2NC1=O)Nc1cccc(C(=O)O)c1 (centres undefined)	0.3	-3.3	1.1	-0.2	21.0*	-10.6	4.6
CC1=Nc2nc(N3CCCCCC3)c(C#N)c3c4c(nc(c23)N1)N(c1ccc2ccccc2c1)C(=O)C4	.	.	5.7	4.1	.	.	.
COC(=O)Cc1ccc(NC(=S)N2CCN(C)CC2)cc1	0.9	-8.2	0.8	0.0	33.9*	-6.1	13.0
C[C@@H]1CN([C@@H](C)CO)C(=O)CCCn2cc(nn2)CO[C@H]1CN(C)C(=O)c1ccncc1	2.6	10.9	.	.	.	.	.
CCOC(=O)CN1C(=O)S/C(=C/c2ccc(N3CCCCC3)o2)C1=O	28.7	28.6	-11.4	0.9	9.9	.	.
COc1ccc(OCC(=O)Nc2ccc3c(c2)C(=O)NC3=O)cc1	3.4	-11.9	-2.2	0.5	28.7*	25.7*	17.1
O=C(NCc1ccccc1)C1=C[C@@H](c2csc3ccccc23)C[C@@H](OCc2ccc(CO)cc2)O1	7.9	44.6	-4.0	0.0	-3.1	.	.
Nc1cc(C(=O)O)c(N)c2c1C(=O)c1ccccc1C2=O	.	.	23.7	11.1	-8.3	.	.
COC(=O)[C@H]1C[C@@]2(O)CN(S(=O)(=O)c3ccc(C)cc3)C[C@@]2(OC(=O)NCc2ccco2)C[C@H]1C(=O)OC	0.8	14.1	3.4	1.4	.	.	.
